# ChEMBL document CHEMBL5303300, “EUbOPEN Chemogenomics Library - Multiplex” (2023)
# “And” between values parts separate entries of the source, which are not always exact repeats. Identical values can stand only once.
# Tests used:
# Format in all cases: toxicity, cell-based
# Fibroblast = experiment: Multiplex assay against human fibroblast; conditions: number of replicates 2
# Method in brief: (§1)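 Live cells were stained at seeding with Hoechst33342, BioTracker Green Microtubule Cytoskeleton Dye, MitoTracker Red and Annexin V Alexa Fluor 680, then imaged on a CQ1 microscope at 37°C and 5% CO2 after compound addition. CellPathfinder machine-learning gating split cells into Hoechst high-intensity objects or normal cells. Normal cells were split into healthy, pyknosed or fragmented nuclei, and pyknosed cells into mitotic or apoptotic. Tubulin, mitochondrial-mass and membrane-permeability phenotypes are per cents of healthy-nucleus cells.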
# HEK-293T = experiment: Multiplex assay against HEK293T; conditions: human, number of replicates 2; method in brief: as §1
# U2OS = experiment: Multiplex assay against U2OS; conditions: human, number of replicates 2; method in brief: as §1
# [1] = 12 h, 1 µM, compound concentration 1 uM
# [2] = 12 h, 10 µM, compound concentration 10 uM
# [3] = 24 h, 1 µM, compound concentration 1 uM
# [4] = 24 h, 10 µM, compound concentration 10 uM
# [5] = 48 h, 1 µM, compound concentration 1 uM
# [6] = 48 h, 10 µM, compound concentration 10 uM
smiles,measurement,setting,value
Cc1ccc2c(N)c(C(=O)NC3CCc4cc(N5CC6CCC(C5)N6)ccc4C3)sc2n1.O=CO (configuration not stated),Population Apoptotic (%),Fibroblast; [1],50% and 54%
same,Population Fragmented Nuclei (%),Fibroblast; [1],16%
same,Population Healthy Nuclei (%),Fibroblast; [1],73% and 68%
same,Population Hoechst High Intensity Objects (%),Fibroblast; [1],0% and 1%
same,Population Membrane Permeable-Phenotype (%),Fibroblast; [1],2%
same,Population Mitochondria Different-Phenotype (%),Fibroblast; [1],1% and 2%
same,Population Mitotic Cells (%),Fibroblast; [1],50% and 45%
same,Population Normal (%),Fibroblast; [1],99% and 98%
same,Population Pyknosed Nuclei (%),Fibroblast; [1],10% and 15%
same,Population Tubulin-Different-Phenotype (%),Fibroblast; [1],17% and 14%
same,Total Cell Count,Fibroblast; [1],232 and 283
same,Population Apoptotic (%),Fibroblast; [2],38% and 26%
same,Population Fragmented Nuclei (%),Fibroblast; [2],16% and 24%
same,Population Healthy Nuclei (%),Fibroblast; [2],53% and 55%
same,Population Hoechst High Intensity Objects (%),Fibroblast; [2],3% and 5%
same,Population Membrane Permeable-Phenotype (%),Fibroblast; [2],4% and 2%
same,Population Mitochondria Different-Phenotype (%),Fibroblast; [2],3% and 1%
same,Population Mitotic Cells (%),Fibroblast; [2],61% and 73%
same,Population Normal (%),Fibroblast; [2],96% and 94%
same,Population Pyknosed Nuclei (%),Fibroblast; [2],29% and 20%
same,Population Tubulin-Different-Phenotype (%),Fibroblast; [2],23% and 22%
same,Total Cell Count,Fibroblast; [2],238 and 259
same,Population Apoptotic (%),Fibroblast; [3],46% and 52%
same,Population Fragmented Nuclei (%),Fibroblast; [3],14%
same,Population Healthy Nuclei (%),Fibroblast; [3],75% and 71%
same,Population Hoechst High Intensity Objects (%),Fibroblast; [3],0%
same,Population Membrane Permeable-Phenotype (%),Fibroblast; [3],2% and 1%
same,Population Mitochondria Different-Phenotype (%),Fibroblast; [3],3% and 2%
same,Population Mitotic Cells (%),Fibroblast; [3],53% and 47%
same,Population Normal (%),Fibroblast; [3],100% and 99%
same,Population Pyknosed Nuclei (%),Fibroblast; [3],10% and 14%
same,Population Tubulin-Different-Phenotype (%),Fibroblast; [3],15% and 14%
same,Total Cell Count,Fibroblast; [3],259 and 302
same,Population Apoptotic (%),Fibroblast; [4],48% and 45%
same,Population Fragmented Nuclei (%),Fibroblast; [4],18% and 23%
same,Population Healthy Nuclei (%),Fibroblast; [4],42% and 48%
same,Population Hoechst High Intensity Objects (%),Fibroblast; [4],7% and 6%
same,Population Membrane Permeable-Phenotype (%),Fibroblast; [4],2% and 1%
same,Population Mitochondria Different-Phenotype (%),Fibroblast; [4],13% and 8%
same,Population Mitotic Cells (%),Fibroblast; [4],51% and 54%
same,Population Normal (%),Fibroblast; [4],92% and 93%
same,Population Pyknosed Nuclei (%),Fibroblast; [4],39% and 28%
same,Population Tubulin-Different-Phenotype (%),Fibroblast; [4],23% and 15%
same,Total Cell Count,Fibroblast; [4],228 and 250
same,Population Apoptotic (%),Fibroblast; [5],56% and 60%
same,Population Fragmented Nuclei (%),Fibroblast; [5],27% and 18%
same,Population Healthy Nuclei (%),Fibroblast; [5],67% and 71%
same,Population Hoechst High Intensity Objects (%),Fibroblast; [5],0%
same,Population Membrane Permeable-Phenotype (%),Fibroblast; [5],1%
same,Population Mitochondria Different-Phenotype (%),Fibroblast; [5],1% and 3%
same,Population Mitotic Cells (%),Fibroblast; [5],43% and 40%
same,Population Normal (%),Fibroblast; [5],99%
same,Population Pyknosed Nuclei (%),Fibroblast; [5],5% and 10%
same,Population Tubulin-Different-Phenotype (%),Fibroblast; [5],18% and 17%
same,Total Cell Count,Fibroblast; [5],294 and 298
same,Population Apoptotic (%),Fibroblast; [6],67% and 55%
same,Population Fragmented Nuclei (%),Fibroblast; [6],20% and 22%
same,Population Healthy Nuclei (%),Fibroblast; [6],29% and 36%
same,Population Hoechst High Intensity Objects (%),Fibroblast; [6],11% and 10%
same,Population Membrane Permeable-Phenotype (%),Fibroblast; [6],7% and 2%
same,Population Mitochondria Different-Phenotype (%),Fibroblast; [6],21% and 16%
same,Population Mitotic Cells (%),Fibroblast; [6],32% and 44%
same,Population Normal (%),Fibroblast; [6],88% and 89%
same,Population Pyknosed Nuclei (%),Fibroblast; [6],49% and 40%
same,Population Tubulin-Different-Phenotype (%),Fibroblast; [6],25% and 15%
same,Total Cell Count,Fibroblast; [6],194 and 215
same,Population Apoptotic (%),HEK-293T; [1],50% and 60%
same,Population Fragmented Nuclei (%),HEK-293T; [1],3% and 5%
same,Population Healthy Nuclei (%),HEK-293T; [1],85% and 82%
same,Population Hoechst High Intensity Objects (%),HEK-293T; [1],12% and 13%
same,Population Membrane Permeable-Phenotype (%),HEK-293T; [1],2% and 1%
same,Population Mitochondria Different-Phenotype (%),HEK-293T; [1],57% and 50%
same,Population Mitotic Cells (%),HEK-293T; [1],50% and 39%
same,Population Normal (%),HEK-293T; [1],87% and 86%
same,Population Pyknosed Nuclei (%),HEK-293T; [1],11%
same,Population Tubulin-Different-Phenotype (%),HEK-293T; [1],79% and 80%
same,Total Cell Count,HEK-293T; [1],342 and 430
same,Population Apoptotic (%),HEK-293T; [2],77% and 90%
same,Population Fragmented Nuclei (%),HEK-293T; [2],7% and 15%
same,Population Healthy Nuclei (%),HEK-293T; [2],66% and 63%
same,Population Hoechst High Intensity Objects (%),HEK-293T; [2],66% and 71%
same,Population Membrane Permeable-Phenotype (%),HEK-293T; [2],15% and 21%
same,Population Mitochondria Different-Phenotype (%),HEK-293T; [2],60% and 54%
same,Population Mitotic Cells (%),HEK-293T; [2],22% and 9%
same,Population Normal (%),HEK-293T; [2],33% and 28%
same,Population Pyknosed Nuclei (%),HEK-293T; [2],26% and 21%
same,Population Tubulin-Different-Phenotype (%),HEK-293T; [2],68% and 63%
same,Total Cell Count,HEK-293T; [2],206 and 183
same,Population Apoptotic (%),HEK-293T; [3],58% and 60%
same,Population Fragmented Nuclei (%),HEK-293T; [3],5% and 3%
same,Population Healthy Nuclei (%),HEK-293T; [3],86% and 89%
same,Population Hoechst High Intensity Objects (%),HEK-293T; [3],13% and 16%
same,Population Membrane Permeable-Phenotype (%),HEK-293T; [3],1% and 2%
same,Population Mitochondria Different-Phenotype (%),HEK-293T; [3],60% and 50%
same,Population Mitotic Cells (%),HEK-293T; [3],41% and 40%
same,Population Normal (%),HEK-293T; [3],86% and 83%
same,Population Pyknosed Nuclei (%),HEK-293T; [3],8% and 6%
same,Population Tubulin-Different-Phenotype (%),HEK-293T; [3],72% and 71%
same,Total Cell Count,HEK-293T; [3],413 and 427
same,Population Apoptotic (%),HEK-293T; [4],95% and 72%
same,Population Fragmented Nuclei (%),HEK-293T; [4],11% and 14%
same,Population Healthy Nuclei (%),HEK-293T; [4],59% and 66%
same,Population Hoechst High Intensity Objects (%),HEK-293T; [4],67% and 66%
same,Population Membrane Permeable-Phenotype (%),HEK-293T; [4],14% and 13%
same,Population Mitochondria Different-Phenotype (%),HEK-293T; [4],66% and 63%
same,Population Normal (%),HEK-293T; [4],32% and 33%
same,Population Pyknosed Nuclei (%),HEK-293T; [4],29% and 19%
same,Population Tubulin-Different-Phenotype (%),HEK-293T; [4],61% and 55%
same,Total Cell Count,HEK-293T; [4],216 and 168
same,Population Apoptotic (%),HEK-293T; [5],40% and 66%
same,Population Fragmented Nuclei (%),HEK-293T; [5],5%
same,Population Healthy Nuclei (%),HEK-293T; [5],88% and 87%
same,Population Hoechst High Intensity Objects (%),HEK-293T; [5],8% and 10%
same,Population Membrane Permeable-Phenotype (%),HEK-293T; [5],1% and 0%
same,Population Mitochondria Different-Phenotype (%),HEK-293T; [5],32% and 41%
same,Population Mitotic Cells (%),HEK-293T; [5],59% and 33%
same,Population Normal (%),HEK-293T; [5],91% and 89%
same,Population Pyknosed Nuclei (%),HEK-293T; [5],5% and 7%
same,Population Tubulin-Different-Phenotype (%),HEK-293T; [5],61% and 73%
same,Total Cell Count,HEK-293T; [5],596 and 593
same,Population Apoptotic (%),HEK-293T; [6],77% and 87%
same,Population Fragmented Nuclei (%),HEK-293T; [6],9% and 15%
same,Population Healthy Nuclei (%),HEK-293T; [6],57% and 60%
same,Population Hoechst High Intensity Objects (%),HEK-293T; [6],67%
same,Population Membrane Permeable-Phenotype (%),HEK-293T; [6],14% and 10%
same,Population Mitochondria Different-Phenotype (%),HEK-293T; [6],63% and 70%
same,Population Mitotic Cells (%),HEK-293T; [6],22% and 12%
same,Population Normal (%),HEK-293T; [6],32%
same,Population Pyknosed Nuclei (%),HEK-293T; [6],32% and 24%
same,Population Tubulin-Different-Phenotype (%),HEK-293T; [6],48% and 57%
same,Total Cell Count,HEK-293T; [6],254 and 203
same,Population Apoptotic (%),U2OS; [1],100% and 51%
same,Population Fragmented Nuclei (%),U2OS; [1],11% and 6%
same,Population Healthy Nuclei (%),U2OS; [1],70% and 76%
same,Population Hoechst High Intensity Objects (%),U2OS; [1],0%
same,Population Membrane Permeable-Phenotype (%),U2OS; [1],16% and 7%
same,Population Normal (%),U2OS; [1],100%
same,Population Pyknosed Nuclei (%),U2OS; [1],17% and 16%
same,Population Tubulin-Different-Phenotype (%),U2OS; [1],19% and 25%
same,Population Apoptotic (%),U2OS; [2],36% and 24%
same,Population Healthy Nuclei (%),U2OS; [2],22% and 29%
same,Population Hoechst High Intensity Objects (%),U2OS; [2],3% and 12%
same,Population Membrane Permeable-Phenotype (%),U2OS; [2],16% and 11%
same,Population Mitochondria Different-Phenotype (%),U2OS; [2],50% and 51%
same,Population Mitotic Cells (%),U2OS; [2],63% and 75%
same,Population Normal (%),U2OS; [2],96% and 87%
same,Population Pyknosed Nuclei (%),U2OS; [2],35% and 56%
same,Population Tubulin-Different-Phenotype (%),U2OS; [2],50%
same,Population Apoptotic (%),U2OS; [3],69% and 75%
same,Population Fragmented Nuclei (%),U2OS; [3],4% and 5%
same,Population Healthy Nuclei (%),U2OS; [3],69% and 77%
same,Population Hoechst High Intensity Objects (%),U2OS; [3],0%
same,Population Membrane Permeable-Phenotype (%),U2OS; [3],17% and 6%
same,Population Mitotic Cells (%),U2OS; [3],30% and 24%
same,Population Normal (%),U2OS; [3],100%
same,Population Pyknosed Nuclei (%),U2OS; [3],26% and 16%
same,Population Tubulin-Different-Phenotype (%),U2OS; [3],26% and 23%
same,Population Apoptotic (%),U2OS; [4],56%
same,Population Healthy Nuclei (%),U2OS; [4],19% and 22%
same,Population Hoechst High Intensity Objects (%),U2OS; [4],8% and 11%
same,Population Mitochondria Different-Phenotype (%),U2OS; [4],75% and 69%
same,Population Mitotic Cells (%),U2OS; [4],43%
same,Population Normal (%),U2OS; [4],91% and 88%
same,Population Pyknosed Nuclei (%),U2OS; [4],39% and 64%
same,Population Tubulin-Different-Phenotype (%),U2OS; [4],50% and 60%
same,Population Apoptotic (%),U2OS; [5],80% and 88%
same,Population Fragmented Nuclei (%),U2OS; [5],7% and 5%
same,Population Healthy Nuclei (%),U2OS; [5],49% and 66%
same,Population Hoechst High Intensity Objects (%),U2OS; [5],0%
same,Population Membrane Permeable-Phenotype (%),U2OS; [5],14% and 19%
same,Population Mitochondria Different-Phenotype (%),U2OS; [5],25% and 53%
same,Population Mitotic Cells (%),U2OS; [5],20% and 11%
same,Population Normal (%),U2OS; [5],100%
same,Population Pyknosed Nuclei (%),U2OS; [5],43% and 28%
same,Population Tubulin-Different-Phenotype (%),U2OS; [5],21% and 40%
same,Population Apoptotic (%),U2OS; [6],53% and 87%
same,Population Healthy Nuclei (%),U2OS; [6],31% and 12%
same,Population Membrane Permeable-Phenotype (%),U2OS; [6],53% and 57%
same,Population Mitochondria Different-Phenotype (%),U2OS; [6],84%
same,Population Normal (%),U2OS; [6],95% and 83%
same,Population Pyknosed Nuclei (%),U2OS; [6],36% and 80%
same,Population Tubulin-Different-Phenotype (%),U2OS; [6],100% and 73%
